# An excerpt weighted towards active compounds, which were near 3.3% of everything screened.
# Granule exo inh: blocks lytic granule exocytosis. TALL-104 LAMP-1 surface exposure, flow cytometry; cells stimulated with thapsigargin and PMA. inhibition, % at 10 µM. 0.66% of 360,000 active. AID 651702;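 active = inhibition above about 55%, limit read from the data; inconclusive = no clear call, values can overlap the other calls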
# ABCB6 inh MLPCN: inhibitors of human ABC transporter ABCB6; Q9NP58; K562-ABCB6 porphyrin accumulation, flow cytometry, 1 h; hits give low values; fluorescence ratio to DMSO, % at 10 µM; 0.19% of 360,000 active;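 active = fluorescence ratio to DMSO below 75%, the collection mean minus 3 SD; inconclusive = too few cells collected in the well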;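 note: signal is porphyrin accumulated inside mitochondria; lower ratio means ABCB6 inhibition with less porphyrin fluorescence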
# Target sequence (Q9NP58 whole entry, looked up): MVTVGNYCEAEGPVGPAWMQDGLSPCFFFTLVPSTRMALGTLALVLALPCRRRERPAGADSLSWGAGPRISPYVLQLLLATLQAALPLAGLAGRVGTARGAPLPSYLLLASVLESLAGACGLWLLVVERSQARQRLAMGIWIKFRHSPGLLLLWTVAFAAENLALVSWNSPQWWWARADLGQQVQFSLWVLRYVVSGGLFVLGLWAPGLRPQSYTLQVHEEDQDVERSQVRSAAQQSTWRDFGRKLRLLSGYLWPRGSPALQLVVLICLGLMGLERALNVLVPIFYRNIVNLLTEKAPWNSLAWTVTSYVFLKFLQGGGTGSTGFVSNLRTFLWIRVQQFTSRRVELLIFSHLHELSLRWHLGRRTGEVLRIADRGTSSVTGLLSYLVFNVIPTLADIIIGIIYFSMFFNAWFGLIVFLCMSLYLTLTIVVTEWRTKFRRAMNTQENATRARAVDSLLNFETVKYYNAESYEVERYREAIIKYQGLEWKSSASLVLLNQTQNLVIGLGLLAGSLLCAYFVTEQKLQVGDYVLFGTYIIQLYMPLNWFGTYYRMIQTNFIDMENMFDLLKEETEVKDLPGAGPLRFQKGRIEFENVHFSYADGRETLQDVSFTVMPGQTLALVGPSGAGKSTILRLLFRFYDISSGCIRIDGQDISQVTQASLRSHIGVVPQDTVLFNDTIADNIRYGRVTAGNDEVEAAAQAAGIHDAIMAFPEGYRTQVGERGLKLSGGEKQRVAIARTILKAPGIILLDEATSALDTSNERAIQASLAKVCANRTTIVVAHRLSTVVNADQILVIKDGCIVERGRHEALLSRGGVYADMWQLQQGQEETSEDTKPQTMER
# Myeloid diff 2: promotes myeloid progenitor differentiation | 1% of 360,000 active | calls only at 10 µM | ER-HoxA9 myeloid progenitors, lysozyme-GFP differentiation, flow cytometry | AID 624256;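 active = normalized GFP-positive differentiation at or above the plate's own cutoff, the solvent-only control mean plus 3 SD; inconclusive = no clear call, values can overlap the other calls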;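 note: cells exposed to compound for four days before flow analysis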
# CendR NRP1 mod: alters CendR peptide binding to human NRP-1 | O14786 | FAM-RPARPAR peptide binding to NRP-1, fluorescence polarization | inhibition, % at 25 µM | 0.85% of 360,000 active | AID 602438;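 active = inhibition or corrected inhibition above about 18%, plus a signal ratio from 0.5 to 1.5, limit read from the data, passing the limit was not always enough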
# Arr AP2 block: human beta-arrestin and AP2 interaction inhibition. inhibition, % at 10 µM. 0.31% of 340,000 active. FITC-arrestin peptide / GST-AP2 beads, flow cytometry; AP2 beta2 appendage carries R879A mutation;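 active = inhibition above a set limit, near 3 SD of compounds lacking own fluorescence, cut at about 54% in these data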
#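 Measured by: flow cytometry, FL1 (488/535 nm); Material: AP2 appendage R879A on GSH beads; Evaluation: percent response; Timing: pre-incubation 12 min, peptide binding 1 h, room temperature; Also added: 50 nM FITC-arrestin peptide; Medium: PBS with 0.05% Tween 20 and 0.1% BSA.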
# ATG4B inhibitor: inhibitors of human ATG4B cysteine protease | ATG4B cleavage of LC3-PLA2, NBD-HPC fluorescence, 1 h | inhibition, % at 8.33 µM | 0.51% of 340,000 active; in the data active = inhibition above about 40%
# ABCB6 blocker 1: human ABCB6 transporter inhibition; shares compounds with ABCB6 inh MLPCN; ratio response (% of DMSO), % at 10 µM; K562-ABCB6 porphyrin accumulation, flow cytometry, 1 h; hits give low values; 700 tested, under 10 active; AID 602430;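 active = repeat-averaged ratio response below 75% of DMSO, the collection mean minus 3 SD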;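 note: median porphyrin fluorescence at 575 nm with 488 nm excitation from mitochondria; lower ratio means less porphyrin signal so ABCB6 inhibition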
# A number is an active result; i = inactive; ? = inconclusive; nt = not tested or not shown.
SMILES,Granule exo inh,ABCB6 inh MLPCN,Myeloid diff 2,CendR NRP1 mod,Arr AP2 block,ATG4B inhibitor,ABCB6 blocker 1
Cc1nc2c(F)c(F)c(C(F)(F)F)c(F)c2[nH]1,i,69,i,i,i,i,i
COc1ccc(OC)c(-c2cc(C(=O)Nc3c(C)nn(Cc4ccccc4Cl)c3C)no2)c1,i,i,i,i,i,i,nt
O=C(CC(c1ccc(F)cc1)c1ccco1)N1CCOCC1 (centres undefined),i,72,i,i,i,i,i
N=C1/C(=C\c2coc3ccccc3c2=O)C(=O)N=C2SC(c3ccncc3)=NN12,i,i,i,i,i,i,nt
COc1cccc(NC(=O)c2sc3nc4n(c(=O)c3c2C)CCC4)c1,i,24,?,i,i,i,i
CC1CCN(S(=O)(=O)c2ccc(NC(=O)CN3CCN(c4ccccc4)CC3)cc2)CC1,i,73,i,i,i,i,i
Cc1c(C(=O)Nc2ccc(OC(F)(F)F)cc2)sc2nc3n(c(=O)c12)CCC3,i,66,i,44,i,i,i
O=C(c1ccoc1)N1CCCC(N2CCN(c3cccc(Cl)c3)CC2)C1 (centres undefined),i,i,?,i,i,i,nt
COc1ccc(CC(CC(=O)O)C(=O)NCc2ccccc2)cc1 (centres undefined),i,i,i,i,i,i,nt
COc1cc2c(cc1NC(=S)Nc1cccc(C)c1)oc1ccccc12,i,i,i,i,i,i,nt
COc1ccc(NC2CCCN(C(=O)c3cccs3)C2)cc1 (centres undefined),i,i,i,i,i,i,nt
COc1ccc(S(=O)(=O)N[C@H](C(=O)N2CC[C@@]3(O)CCCC[C@H]3C2)c2ccccc2)cc1,i,i,i,i,i,i,nt
Cc1cccc(C(=O)Nc2c(C#N)c(C)c(C)n2Cc2ccccc2)c1,i,i,i,i,i,i,nt
COc1ccc(NC(=O)c2sc3nc4n(c(=O)c3c2C)CCC4)c(OC)c1,nt,nt,nt,nt,nt,nt,i
C(=NN=Cc1c[nH]c2ccccc12)c1c[nH]c2ccccc12,i,i,i,i,nt,nt,nt
CCn1c(SCc2ccccc2)nc2cc(S(N)(=O)=O)ccc21,i,i,i,i,i,i,nt
O=C(c1cc(-c2ccncc2)nc2ccccc12)N1CCN(c2ccccn2)CC1,i,69,i,i,i,i,i
CCN(CC)C(=O)Cn1cnc2sc(C(=O)Nc3cc(OC)c(OC)c(OC)c3)c(C)c2c1=O,i,i,i,i,i,i,i
COc1ccc(CCNC(=O)C2CCCN(C(=O)c3ccc(Cl)cc3)C2)cc1 (centres undefined),i,73,i,i,i,i,i
CC(=O)Nc1c2c(nn1-c1ccccc1)CSC2,i,i,i,i,i,i,nt
COc1cc2c(cc1NC(=O)/C=C/c1ccccc1)oc1ccccc12,i,i,i,i,i,i,nt
O=C(C1CCCN(S(=O)(=O)c2cccc3nonc23)C1)N1CCN(c2ccccc2Cl)CC1 (centres undefined),i,i,i,i,i,i,nt
CCn1c(SCC#N)nc2c(c1=O)C1(CCCC1)Cc1ccccc1-2,i,71,i,i,i,i,i
Cc1c(C#N)c(NC(=O)C(C)C)n(Cc2ccccc2)c1C,i,74,i,i,i,i,i
CCN(CCCNc1cc2c(c(N)c1S(=O)(=O)O)C(=O)c1ccccc1C2=O)c1ccccc1,i,i,i,i,nt,nt,nt
SMILES,Granule exo inh,ABCB6 inh MLPCN,Myeloid diff 2,CendR NRP1 mod,Arr AP2 block,ATG4B inhibitor,ABCB6 blocker 1
CC1(C)Oc2ccc3ccc(=O)oc3c2C[C@H]1O,i,68,i,i,i,i,i
Nc1cc(N)nc(SCc2ccccc2Cl)n1,i,i,i,i,nt,nt,nt
CN(C)C(=O)c1cn(-c2ccccc2)nc1-c1cc2ccccc2o1,i,35,i,i,i,i,i
CC(=O)c1ccc(S(=O)(=O)NCc2cccnc2)cc1,i,73,i,i,i,i,i
COc1cc2[nH]c(=O)n(CCC(=O)N3CC=C(c4ccccc4)CC3)c(=O)c2cc1OC,i,i,i,i,i,i,nt
COc1ccc(NC(=O)CC(C)C)c([N+](=O)[O-])c1,i,i,i,i,i,i,nt
Cc1ccc(NC(=O)Nc2ccon2)cc1,i,10,?,i,i,i,i
O=C(c1ccco1)N1CCC(c2nc3c(nnn3Cc3ccccc3Cl)c(=O)[nH]2)CC1,i,i,i,i,i,i,i
COC(=O)COc1cccc(NC(=O)c2ccccc2)c1,i,74,i,i,i,i,i
CCOC(=O)C1CCCN(C(=O)c2cn(C)c3ccc(S(=O)(=O)N4CCCC4)cc3c2=O)C1 (centres undefined),i,57,i,i,i,i,i
CN(Cc1ccccc1)Cc1nc2c(c(=O)n(C)c(=O)n2C)n1Cc1ccc(F)cc1,i,63,i,i,i,i,i
Cc1ccc(C)c(Cn2nnc3c(=O)[nH]c(C4CCN(C(=O)c5ccco5)CC4)nc32)c1,i,i,i,i,i,i,i
CCOC(=O)N1CCN(C(=O)COC(=O)C2CCN(S(=O)(=O)c3c(Cl)cccc3Cl)CC2)CC1,i,i,i,i,i,i,nt
COc1ccc(-c2cnc(N)nc2-c2ccc(OC)cc2O)cc1,i,73,i,i,i,i,i
Nc1ccc(C(=O)N/N=C\c2ccc(OC(=O)c3ccccc3Cl)cc2)cc1,i,i,i,i,i,i,nt
Cc1ccccc1OCC(=O)Nc1ccccc1CO,i,i,i,i,i,i,nt
Cc1cccc(Nc2nnc(-c3ccc(N4CCOCC4)c([N+](=O)[O-])c3)c3ccccc23)c1,i,i,?,i,i,i,nt
Cc1cc2ccccc2n2c(SCC(=O)Nc3ccc(S(=O)(=O)N4CCC(C)CC4)cc3)nnc12,i,68,i,i,i,i,i
COc1ccc(C)cc1NC(=O)COCC(=O)O,i,69,i,i,i,i,i
CCN1CCN(Cc2ccc(NC(=O)c3ccc(C)c(NC(=O)C(=O)c4c[nH]c5ccccc45)c3)cc2C(F)(F)F)CC1,i,i,?,i,i,i,nt
COc1ccc(Nc2nc(-c3ccccc3)nc3ccccc23)c(OC)c1,i,i,i,i,i,i,nt
Cc1cc(C)cc(NC(=S)N2CCN(S(=O)(=O)c3ccccc3)CC2)c1,i,i,i,i,i,i,nt
CCOC(=O)N1CCN(S(=O)(=O)c2ccc(C(=O)Nc3sc4c(c3C(N)=O)CCN(CC)C4)cc2)CC1,i,73,i,i,i,i,i
C=CCN(CC(=O)O)S(=O)(=O)c1ccccc1C(F)(F)F,i,i,i,i,i,i,nt

# Screening data (PubChem)
